In ChEMBL document CHEMBL1149628, “Synthesis of novel lactam derivatives and their evaluation as ligands for the dopamine receptors, leading to a D(4)-selective ligand” (Bioorg Med Chem, 2007) one finds Activity, Ki and Selectivity ratio data, which are given here for nine compounds.

In assay [1] the target is T1, D(2) dopamine receptor (Homo sapiens, UniProt P14416). Description: Displacement of [3H]spiperone from human Dopamine receptor D2 isoform long expressed in HEK293 cells at 10 uM. Format: cell-based. The procedure, abridged:
(§1)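 Whole HEK293 cells expressing hD5 or hD2L were suspended in 50 mM Tris-HCl, 5 mM MgCl2, pH 7.4, with [3H]SCH 23390 (D5) or [3H]spiperone (D2) and run in triplicate for 1.5 h at 27 °C. Samples were filtered on PEI-treated filtermats and counted by scintillation. Non-specific binding was set with fluphenazine 100 µM (D5) or haloperidol 10 µM (D2). The value is % change in bound radioactivity.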
(In general: In a radioligand displacement assay an active substance lowers the binding of a labelled ligand.)

Assay [2] in a line: Displacement of [3H]spiperone from human Dopamine D4.4 receptor expressed in CHO cells at 10 uM. It counts as cell-based.
The target of assay [3] is T2, D(1B) dopamine receptor (Homo sapiens, UniProt P21918). Kind of assay: Displacement of [3H]SCH 23390 from human Dopamine D5 receptor expressed in HEK293 cells at 10 uM. Format: cell-based. The gist of the method:
as §1

The target in assay [4] is T1, D(2) dopamine receptor. Kind of assay: Displacement of [3H]Spiperone from human Dopamine receptor D2 isoform long expressed in HEK293 cells. It counts as cell-based. The gist of the method:
(§2)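 [3H]Spiperone competition on whole-cell suspensions (D2L in HEK293, D4.4 in CHO) in Tris-HCl 50 mM/MgCl2 5 mM pH 7.4, 1.5 h at 27 °C. Non-specific binding defined with 10 µM haloperidol. Filtration over PEI-treated filtermat, scintillation counting. At least two independent triplicate experiments; nonlinear fit IC50 converted to Ki by Cheng-Prusoff.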

In the next assay the target is D(3) dopamine receptor (Homo sapiens, UniProt P35462). Description: Displacement of [3H]spiperone from human Dopamine D3 receptor expressed in CHO cells. Format: cell-based.
The nature of assay [5]: Displacement of [3H]spiperone from human Dopamine D4.4 receptor expressed in CHO cells. Format: cell-based. The procedure, abridged:
as §2

Assay [6] addresses T2, D(1B) dopamine receptor. Kind of assay: Displacement of [3H]SCH 23390 from human Dopamine D5 receptor expressed in HEK293. The procedure, abridged:
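Whole HEK293 cell suspension in 5 mM MgCl2/50 mM Tris-HCl pH 7.4, incubated with [3H]SCH 23390 for 1.5 h at 27 °C. Fluphenazine 100 µM defined non-specific binding. Separation by filtration over polyethyleneimine-treated filters, then scintillation counting. At least two independent experiments, each in triplicate; Ki from IC50 by Cheng-Prusoff.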

The target in assay [7] is T1, D(2) dopamine receptor. Description: Antagonist activity at human Dopamine receptor D2 isoform long expressed in HEK293 cells assessed as change in quinpirole-induced intracellular calcium response at 10 uM. Format: functional, cell-based. Also noted: scale not given: the % may be the effect or the level left. The procedure, abridged:
(§3)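 HEK293 cells stably expressing hD2L or hD5 were loaded with Oregon Green 488 BAPTA-1/AM for 45 min at 37 °C and resuspended in Krebs-Hepes buffer at pH 7.4. Cells were preincubated with compound for 30 min at 37 °C, then given standard agonist at 1 µM final (quinpirole for D2, SKF 38393 for D5). Fluorescence (ex 485, em 520 nm) was read for 30 s; the value is % change of the agonist-induced signal.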
On the technique in general: Calcium assays in cells follow changes in intracellular calcium, usually with a dye or a luminescent sensor.

For assay [8], the target named is T1, D(2) dopamine receptor. Description: Antagonist activity at human Dopamine receptor D2 isoform long expressed in HEK293 cells assessed as change in quinpirole-induced intracellular calcium response. It counts as functional, cell-based. The gist of the method: (§4)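 Intact HEK293 cells stably expressing the receptor, loaded with Oregon Green 488 BAPTA-1/AM plus Pluronic F-127 for 45 min at 37 °C, then suspended in Krebs-Hepes buffer pH 7.4. Fluorescence ex 485/em 520 nm read over 30 s. IC50 by four-parameter fit; Ki via modified Cheng-Prusoff.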

In assay [9] the target is T2, D(1B) dopamine receptor. Kind of assay: Antagonist activity at human Dopamine D5 receptor in HEK293 cells assessed as change in SKF 38393-induced intracellular calcium response at 10 uM. Format: functional, cell-based. Also noted: scale not given: the % may be the effect or the level left. The procedure, abridged:
as §3

The target in assay [10] is T2, D(1B) dopamine receptor. Kind of assay: Antagonist activity at human Dopamine D5 receptor in HEK293 cells assessed as change in SKF 38393-induced intracellular calcium response. Format: functional, cell-based. The procedure, abridged: as §4
Assay [11] is filed under the species Homo sapiens. Description: Selectivity for human dopamine D4.4 receptor over human dopamine receptor D2 isoform long.
The species entered for assay [12] is Homo sapiens. Kind of assay: Selectivity for human dopamine D4.4 receptor over human dopamine D3 receptor.
For assay [13], the species on record is Homo sapiens. Description: Selectivity for human dopamine D4.4 receptor over human dopamine D5 receptor.

Activity calls are given as the source filed them. The calls are words filed in the database; no cut-off is given here.

T2 sequence (P21918 whole entry): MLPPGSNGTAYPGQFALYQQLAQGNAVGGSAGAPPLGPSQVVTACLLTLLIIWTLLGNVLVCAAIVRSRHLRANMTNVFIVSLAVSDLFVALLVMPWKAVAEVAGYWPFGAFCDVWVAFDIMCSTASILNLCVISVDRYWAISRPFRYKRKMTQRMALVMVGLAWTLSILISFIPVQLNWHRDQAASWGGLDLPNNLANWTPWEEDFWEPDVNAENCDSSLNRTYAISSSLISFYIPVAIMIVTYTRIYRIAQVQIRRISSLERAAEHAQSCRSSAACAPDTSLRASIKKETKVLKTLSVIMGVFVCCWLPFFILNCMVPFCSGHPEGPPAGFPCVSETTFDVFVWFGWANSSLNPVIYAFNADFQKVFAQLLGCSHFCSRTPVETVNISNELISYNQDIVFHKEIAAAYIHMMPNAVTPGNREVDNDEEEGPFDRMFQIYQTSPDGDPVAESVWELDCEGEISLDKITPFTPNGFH
T1 sequence (P14416 whole entry, canonical isoform): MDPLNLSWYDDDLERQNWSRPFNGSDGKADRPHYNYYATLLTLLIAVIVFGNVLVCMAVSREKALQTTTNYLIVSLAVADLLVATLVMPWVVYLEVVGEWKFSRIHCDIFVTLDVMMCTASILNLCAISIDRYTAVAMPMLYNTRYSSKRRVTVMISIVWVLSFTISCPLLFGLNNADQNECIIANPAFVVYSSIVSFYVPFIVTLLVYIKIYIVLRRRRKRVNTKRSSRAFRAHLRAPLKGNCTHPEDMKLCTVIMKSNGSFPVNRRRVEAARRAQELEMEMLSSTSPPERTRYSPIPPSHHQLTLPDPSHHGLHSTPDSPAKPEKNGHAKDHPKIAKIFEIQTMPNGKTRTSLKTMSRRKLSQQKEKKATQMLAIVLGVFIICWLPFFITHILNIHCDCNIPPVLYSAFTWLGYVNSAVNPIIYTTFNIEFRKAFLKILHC
Sequence of D(3) dopamine receptor (P35462 whole entry): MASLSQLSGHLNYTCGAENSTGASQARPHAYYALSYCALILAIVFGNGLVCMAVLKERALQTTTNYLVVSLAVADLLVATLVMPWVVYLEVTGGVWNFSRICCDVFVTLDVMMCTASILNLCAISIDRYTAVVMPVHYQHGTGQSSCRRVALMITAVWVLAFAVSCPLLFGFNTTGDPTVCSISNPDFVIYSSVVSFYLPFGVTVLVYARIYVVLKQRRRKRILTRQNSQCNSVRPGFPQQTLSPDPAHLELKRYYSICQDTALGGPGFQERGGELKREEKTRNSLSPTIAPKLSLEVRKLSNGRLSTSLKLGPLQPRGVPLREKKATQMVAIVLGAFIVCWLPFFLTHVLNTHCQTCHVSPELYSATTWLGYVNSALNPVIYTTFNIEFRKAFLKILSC

In the case of `O=C1c2ccccc2CN1CCCCN1CCN(c2cccc(C(F)(F)F)c2)CC1`, the Activity at D(2) dopamine receptor [1] is 106%; in [2], 95%; on D(1B) dopamine receptor [3] it was 99%; at D(2) dopamine receptor [7] it was -53%; at D(1B) dopamine receptor [9] it was 41%. For the same compound, the Ki (commonly a dissociation constant, usually derived from enzyme kinetics or from competition with a known ligand) at D(2) dopamine receptor [4] amounted to 387 nM; on D(3) dopamine receptor it was 14 nM; in assay [5], 368 nM; on D(1B) dopamine receptor [6], 80.8 nM; at D(2) dopamine receptor [8], 26 nM. Besides, the outcome at D(1B) dopamine receptor [10] was inactive.
For `O=C1c2ccccc2CN1CCCCN1CCN(c2ccc(Cl)cc2)CC1`, the Activity on D(2) dopamine receptor [1] is 105%; in assay [2], 91%; at D(1B) dopamine receptor [3], 100%; at D(2) dopamine receptor [7], -7%; on D(1B) dopamine receptor [9] it was 21%. The Ki was 760 nM on D(2) dopamine receptor [4]; 660 nM at D(3) dopamine receptor; 142 nM in [5]; 33.6 nM on D(1B) dopamine receptor [6]; more than 10000 nM on D(2) dopamine receptor [8]. The result at D(1B) dopamine receptor [10] was inactive.
Take `O=c1c2ccccc2ncn1CCCCN1CCN(c2cccc(C(F)(F)F)c2)CC1`: the Activity was 107% at D(2) dopamine receptor [1]; 98% in assay [2]; 76% at D(1B) dopamine receptor [3]; -38% at D(2) dopamine receptor [7]; 9% at D(1B) dopamine receptor [9]. In addition, the Ki on D(2) dopamine receptor [4] is 73 nM; at D(3) dopamine receptor it was 102 nM; in assay [5], 185 nM; at D(1B) dopamine receptor [6], 1700 nM; at D(2) dopamine receptor [8], more than 10000 nM. In addition, the outcome on D(1B) dopamine receptor [10] was inactive.
In the case of `O=C1Cc2ccccc2N1CCCCN1CCN(c2cccc(C(F)(F)F)c2)CC1`, the Activity is 105% at D(2) dopamine receptor [1]; 96% in [2]; 93% at D(1B) dopamine receptor [3]; -55% at D(2) dopamine receptor [7]; 26% on D(1B) dopamine receptor [9]. Further, the Ki at D(2) dopamine receptor [4] was 323 nM; on D(3) dopamine receptor, 247 nM; in assay [5], 28 nM; on D(1B) dopamine receptor [6], 190 nM; on D(2) dopamine receptor [8] it was 416 nM. The result at D(1B) dopamine receptor [10] was inactive.
Turning to `O=c1c2ccccc2ncn1CCCCN1CCN(c2ccc(Cl)cc2)CC1`, the Activity at D(2) dopamine receptor [1] is 100%; in assay [2] it was 102%; at D(1B) dopamine receptor [3], 76%; on D(2) dopamine receptor [7] it was -44%; at D(1B) dopamine receptor [9], 5%. The Ki was 140 nM on D(2) dopamine receptor [4]; 1780 nM at D(3) dopamine receptor; 158 nM in assay [5]; 507 nM at D(1B) dopamine receptor [6]; more than 10000 nM at D(2) dopamine receptor [8]; “Not Active” at D(1B) dopamine receptor [10].
For the compound `COc1ccccc1N1CCN(CCCCn2cnc3ccccc3c2=O)CC1`, the figures for the Activity on D(2) dopamine receptor [1] and at D(2) dopamine receptor [7] were 105% and -58%, respectively. In addition, the inhibition constant (Ki) at D(2) dopamine receptor [4] is 184 nM; on D(2) dopamine receptor [8] it was 1.2 nM.
With `O=C1c2ccccc2S(=O)(=O)N1CCCCN1CCN(c2cccc(C(F)(F)F)c2)CC1`, the Activity is 100% on D(2) dopamine receptor [1]; 54% in assay [2]; 89% at D(1B) dopamine receptor [3]; -44% on D(2) dopamine receptor [7]; 8% at D(1B) dopamine receptor [9]. Besides, the Ki on D(2) dopamine receptor [4] was 113 nM; on D(3) dopamine receptor, 107 nM; in assay [5], more than 10000 nM; on D(1B) dopamine receptor [6] it was 1760 nM; on D(2) dopamine receptor [8], more than 10000 nM. Also, the outcome on D(1B) dopamine receptor [10] was inactive.
Turning to `O=C1Cc2ccccc2N1CCCCN1CCN(c2ccc(Cl)cc2)CC1`, the Activity at D(2) dopamine receptor [1] is 106%; in [2] it was 101%; on D(1B) dopamine receptor [3], 93%; on D(2) dopamine receptor [7], -28%; on D(1B) dopamine receptor [9], 8%. In addition, the Ki was 1750 nM on D(2) dopamine receptor [4]; 1200 nM on D(3) dopamine receptor; 0.04 nM in assay [5]; 202 nM on D(1B) dopamine receptor [6]; 375 nM on D(2) dopamine receptor [8]. In addition, the outcome at D(1B) dopamine receptor [10] was inactive. Also, the values for the Selectivity ratio in the assay filed under Homo sapiens [11], in the assay listed under Homo sapiens [12] and in the assay filed under Homo sapiens [13] were more than 43000, more than 30000 and more than 5000, respectively.
Turning to `O=C1c2ccccc2S(=O)(=O)N1CCCCN1CCN(c2ccc(Cl)cc2)CC1`, the Activity is 99% on D(2) dopamine receptor [1]; 101% in [2]; 87% at D(1B) dopamine receptor [3]; -24% on D(2) dopamine receptor [7]; 4% at D(1B) dopamine receptor [9]. The Ki on D(2) dopamine receptor [4] is 177 nM; at D(3) dopamine receptor it was 287 nM; in assay [5], 36 nM; on D(1B) dopamine receptor [6], 230 nM; at D(2) dopamine receptor [8], more than 10000 nM. The outcome at D(1B) dopamine receptor [10] was inactive.
